Measurements from ChEMBL document CHEMBL2176868, “7-Alkyl-3-benzylcoumarins: a versatile scaffold for the development of potent and selective cannabinoid receptor agonists and antagonists” (J Med Chem, 2012).

How the values were obtained:
Cannabinoid receptor 1 [1] = biological target: T1, Cannabinoid receptor 1 (Homo sapiens, UniProt P21554); conditions: CHO, at 1 µM
Cannabinoid receptor 1 [2] = biological target: T1, Cannabinoid receptor 1; assay: biochemical; format: cell-based, CHO
Cannabinoid receptor 2 [3] = biological target: T2, Cannabinoid receptor 2 (Homo sapiens, UniProt P34972); assay: Displacement of [3H]CP55,940 from human CB2 receptor expressed in CHO cells after 2 hrs by liquid scintillation counter; format: cell-based
Cannabinoid receptor 2 [4] = biological target: T2, Cannabinoid receptor 2; assay: Agonist activity at human CB2 receptor expressed in CHO cells assessed as inhibition of forskolin-stimulated cAMP accumulation using [3H]-cAMP at 1 uM after 5 mins by liquid scintillation counter relative to CP55940; format: functional, cell-based
Cannabinoid receptor 1 [5] = biological target: T1, Cannabinoid receptor 1; assay: Agonist activity at human CB1 receptor expressed in CHO cells assessed as inhibition of forskolin-stimulated cAMP accumulation using [3H]-cAMP after 5 mins by liquid scintillation counter; format: functional, cell-based
How it was run: (§1)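 Intact CHO cells stably expressing the receptor (retrovirally transfected, kept in 0.2 mg/mL G418) were seeded 24 h ahead and preincubated 2 h at 37 °C in HBSS. Cells were lysed hot and cAMP was read by competition with [3H]cAMP for bovine adrenal binding protein, filtered and counted. EC50 came from full concentration-response curves, three independent experiments in duplicate.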

Cannabinoid receptor 2 [6] = biological target: T2, Cannabinoid receptor 2; assay: Agonist activity at human CB2 receptor expressed in CHO cells assessed as inhibition of forskolin-stimulated cAMP accumulation using [3H]-cAMP after 5 mins by liquid scintillation counter; format: functional, cell-based
How it was run: as §1

Cannabinoid receptor 2 [7] = biological target: T2, Cannabinoid receptor 2; assay: Displacement of [3H]CP55,940 from human CB2 receptor expressed in CHO cells at 10 uM after 2 hrs by liquid scintillation counter; format: cell-based
How it was run: (§2)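 The screen used CHO cell membranes expressing the human receptor (50 μg protein), [3H]CP55,940 at 0.1 nM final and compound at 10 μM in 50 mM Tris, 3 mM MgCl2, 0.1% BSA, pH 7.4, with 2.5% DMSO final. Incubation was 2 h at room temperature. Nonspecific binding was taken with 10 μM unlabeled CP55,940. Filtration through PEI-soaked GF/C filters was followed by scintillation counting, and the value is % inhibition of binding.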

CHO = assay: Selectivity ratio of Ki for human CB1 receptor to Ki for human CB2 receptor expressed in CHO cells; format: cell-based
Cannabinoid receptor 1 [8] = biological target: T1, Cannabinoid receptor 1; assay: Displacement of [3H]CP55,940 from human CB1 receptor expressed in CHO cells at 10 uM after 2 hrs by liquid scintillation counter; format: cell-based
How it was run: as §2

T1 sequence (P21554 whole entry): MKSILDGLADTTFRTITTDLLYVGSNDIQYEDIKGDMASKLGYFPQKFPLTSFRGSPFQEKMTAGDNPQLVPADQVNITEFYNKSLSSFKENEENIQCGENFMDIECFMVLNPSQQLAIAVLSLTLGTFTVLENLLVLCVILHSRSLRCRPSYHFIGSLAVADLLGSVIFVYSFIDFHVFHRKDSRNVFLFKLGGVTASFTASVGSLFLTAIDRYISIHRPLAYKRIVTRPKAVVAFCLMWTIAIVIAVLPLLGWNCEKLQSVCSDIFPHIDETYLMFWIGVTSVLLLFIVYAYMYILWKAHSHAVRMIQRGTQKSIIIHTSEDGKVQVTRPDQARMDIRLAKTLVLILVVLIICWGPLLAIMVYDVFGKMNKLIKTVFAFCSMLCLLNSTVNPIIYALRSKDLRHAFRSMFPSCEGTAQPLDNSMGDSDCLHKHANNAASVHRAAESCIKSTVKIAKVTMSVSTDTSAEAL
T2 sequence (P34972 whole entry): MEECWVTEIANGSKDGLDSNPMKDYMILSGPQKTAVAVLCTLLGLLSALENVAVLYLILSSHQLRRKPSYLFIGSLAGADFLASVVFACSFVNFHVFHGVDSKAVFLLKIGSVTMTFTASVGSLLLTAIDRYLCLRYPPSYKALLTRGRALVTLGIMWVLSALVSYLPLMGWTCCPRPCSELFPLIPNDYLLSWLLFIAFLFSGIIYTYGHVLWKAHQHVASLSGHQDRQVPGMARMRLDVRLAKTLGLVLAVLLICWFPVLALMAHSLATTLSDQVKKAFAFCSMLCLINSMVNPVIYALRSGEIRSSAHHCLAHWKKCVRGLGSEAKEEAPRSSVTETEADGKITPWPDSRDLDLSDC

Structure (SMILES)	inhibition (Cannabinoid receptor 1 [1])	Ki (Cannabinoid receptor 1 [2])	Ki (Cannabinoid receptor 2 [3])	inhibition (Cannabinoid receptor 2 [4])	EC50 (Cannabinoid receptor 1 [5])	EC50 (Cannabinoid receptor 2 [6])	inhibition (Cannabinoid receptor 2 [7])	Ratio Ki (CHO)	inhibition (Cannabinoid receptor 1 [8])
CCCCCc1cc(O)c2cc(Cc3ccccc3C)c(=O)oc2c1	9%	1.64 µM	3.57 µM	12%					
CCCCCc1cc(O)c2cc(Cc3ccccc3Cl)c(=O)oc2c1	60%	19.1 µM	1.94 µM	2%					
CCCCCc1cc(OC)c2cc(Cc3ccccc3OC)c(=O)oc2c1	93%	0.032 µM	0.049 µM	106%	0.056 µM	0.014 µM			
COc1cccc(Cc2cc3c(OC)cccc3oc2=O)c1	0%	21.1 µM	> 10 µM				27%		
CCCCCc1cc(OC)c2cc(Cc3ccccc3Cl)c(=O)oc2c1	6%	0.033 µM	0.185 µM	47%					
CCCCCc1cc(OC)c2cc(Cc3ccccc3)c(=O)oc2c1	58%	1.92 µM	0.267 µM	47%				7	
COc1cccc(Cc2cc3c(OC)cc(Br)cc3oc2=O)c1	0%	> 10 µM	2.45 µM	0%					38%
CCCCC1(c2cc(O)c3cc(Cc4ccccc4O)c(=O)oc3c2)CCCC1	18%	1.58 µM	0.068 µM	106%		0.048 µM			
CCCCCc1cc(O)c2cc(Cc3cccc(O)c3)c(=O)oc2c1	0%	16.2 µM	5.15 µM	0%					
CCCCCCC(C)(C)c1cc(O)c2cc(Cc3ccccc3O)c(=O)oc2c1	0%	0.244 µM	0.21 µM	76%		0.054 µM			
CCCCC1(c2cc(OC)c3cc(Cc4ccccc4OC)c(=O)oc3c2)CCCCC1		≤ 10 µM	≤ 10 µM				45%		42%
Cc1cc(O)c2cc(Cc3ccccc3C)c(=O)oc2c1		> 10 µM	> 10 µM				38%		34%
CCCCCc1cc(OC)c2cc(Cc3ccccc3C)c(=O)oc2c1	0%	0.022 µM	0.405 µM	58%		0.213 µM			
CCCCCc1cc(O)c2cc(Cc3cccc(C)c3)c(=O)oc2c1	42%	2.17 µM	1.76 µM	10%					
CCCCC1(c2cc(O)c3cc(Cc4ccccc4O)c(=O)oc3c2)CCCCC1	0%	4.89 µM	0.049 µM	76%		0.179 µM		100	
CCCCC1(c2cc(OC)c3cc(Cc4ccccc4OC)c(=O)oc3c2)CCCC1	110%	0.598 µM	1.14 µM	3%					

Structure (SMILES)	inhibition (Cannabinoid receptor 1 [1])	Ki (Cannabinoid receptor 1 [2])	Ki (Cannabinoid receptor 2 [3])	inhibition (Cannabinoid receptor 2 [4])	EC50 (Cannabinoid receptor 1 [5])	EC50 (Cannabinoid receptor 2 [6])	inhibition (Cannabinoid receptor 2 [7])	Ratio Ki (CHO)	inhibition (Cannabinoid receptor 1 [8])
COc1cccc(Cc2cc3c(OC)cc(CBr)cc3oc2=O)c1	23%	4.74 µM	13.3 µM	0%					
Cc1ccc(Cc2cc3c(O)cc(C)cc3oc2=O)cc1		> 10 µM	> 10 µM				23%		30%
CCCCCc1cc(O)c2cc(Cc3ccccc3)c(=O)oc2c1	0%	1.27 µM	1.68 µM	0%					
CCCCCCCC(C)(C)c1cc(O)c2cc(Cc3ccccc3O)c(=O)oc2c1	0%	1.17 µM	0.292 µM	52%					
COc1cccc(Cc2cc3c(OC)cc(CO)cc3oc2=O)c1		> 10 µM	> 10 µM				16%		8%
CCCCCCC(C)(C)c1cc(O)c2cc(Cc3ccccc3)c(=O)oc2c1	84%	2.63 µM	0.465 µM	32%					
CCCCCc1cc(O)c2cc(Cc3cccc(Cl)c3)c(=O)oc2c1	70%	6.39 µM	2.2 µM	0%					
CCCCCc1cc(O)c2cc(Cc3ccccc3O)c(=O)oc2c1	109%	9.82 µM	4.8 µM	0%					
CCCCCCCC(C)(C)c1cc(OC)c2cc(Cc3ccccc3OC)c(=O)oc2c1		10 µM	10 µM				47%		51%
CCCCCc1cc(OC)c2cc(Cc3cccc(Cl)c3)c(=O)oc2c1	0%	0.637 µM	0.35 µM	40%					
CCCCCc1cc(OC)c2cc(Cc3cccc(OC)c3)c(=O)oc2c1	58%	0.045 µM	0.143 µM	93%	0.43 µM	0.092 µM			
CCCCCCC(C)(C)c1cc(OC)c2cc(Cc3ccccc3)c(=O)oc2c1	27%	1.43 µM	4.12 µM	0%					
CCCCCc1cc(OC)c2cc(Cc3cccc(C)c3)c(=O)oc2c1	0%	0.713 µM	0.392 µM	50%					
CCCCCCC(C)(C)c1cc(OC)c2cc(Cc3ccccc3OC)c(=O)oc2c1	0%	1.02 µM	3.01 µM	30%					
COc1cccc(Cc2cc3c(OC)cc(CO[Si](c4ccccc4)(c4ccccc4)C(C)(C)C)cc3oc2=O)c1		> 10 µM	> 10 µM				4%		12%
Cc1ccc(C(C)C)c2cc(Cc3ccccc3O)c(=O)oc12		> 10 µM	> 10 µM				24%		31%
